Reference: ChEMBL document CHEMBL3745596, “Chlorophenoxy aminoalkyl derivatives as histamine H(3)R ligands and antiseizure agents” (Bioorg Med Chem, 2016)
Active and inactive are the calls of the source.

Tests used:
[1] = test system: Mus musculus; experiment: Anticonvulsant activity in CF1 albino mouse assessed as protection against maximal electroshock-induced seizure at 3 mg/kg, ip after 0.5 hrs; assay type: functional, organism-based
Outline: (§1)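 Male CF-1 mice dosed ip as suspension in 0.5% methylcellulose. Corneal electrodes deliver 60 Hz alternating current, 50 mA for […], after a drop of 0.5% tetracaine HCl in 0.9% NaCl per eye. Protection means abolition of hindlimb tonic extension; scored as protected/tested, or ED50 with 95% confidence interval.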

[2] = test system: Rattus norvegicus; experiment: Neurotoxicity in Sprague-Dawley rat at 30 mg/kg, po by rotarod test; assay type: toxicity, organism-based; conditions: in vivo
Outline: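 Oral dosing in male Sprague–Dawley rats, compound as a suspension in 0.5% methylcellulose. Rotarod neurotoxicity on a 1 inch knurled rod turning at 6 rpm, with three falls in 1 min scored as toxic. Reported as toxic/tested.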

[3] = test system: Mus musculus; experiment: Anticonvulsant activity in CF1 albino mouse assessed as protection against maximal electroshock-induced seizure at 30 mg/kg, ip after 4 hrs; assay type: functional, organism-based; outline: as §1
[4] = molecular target: Histamine H3 receptor (Homo sapiens, UniProt Q9Y5N1); experiment: Displacement of [3H]-Nalpha-methylhistamine from human recombinant histamine H3 receptor expressed in HEK293 cells after 90 mins; assay type: cell-based
[5] = test system: Mus musculus; experiment: Neurotoxicity in CF1 albino mouse assessed as death at 300 mg/kg, ip after 0.5 hrs by rotarod test; assay type: toxicity, organism-based; conditions: in vivo
Outline: (§2)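 Male albino CF-1 mice dosed ip with compound suspended in 0.5% methylcellulose, then placed on a 1-inch knurled plastic rod turning at 6 rpm. A fall three times within 1 min counted as neurotoxicity. Observations were made at 0.5 h and 4 h after dosing. Result given as animals showing toxicity per animals tested, with the kind of toxicity recorded.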

[6] = test system: Rattus norvegicus; experiment: Anticonvulsant activity in Sprague-Dawley rat assessed as protection against maximal electroshock-induced seizure at 30 mg/kg, po; assay type: functional
[7] = test system: Mus musculus; experiment: Anticonvulsant activity in CF1 albino mouse assessed as protection against subcutaneous pentetrazole-induced seizure at 100 mg/kg, ip after 4 hrs; assay type: functional, organism-based
Outline: (§3)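 Male CF-1 mice, ip in 0.5% methylcellulose; pentetrazole at CD97 (85 mg/kg) injected subcutaneously in a loose fold of neck skin. Observed 30 min; absence of even a threshold seizure (single clonic spasm lasting at least 5 s) counted as protection. Scored protected/tested, or ED50.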

[8] = test system: Mus musculus; experiment: Neurotoxicity in CF1 albino mouse at 30 mg/kg, ip after 0.5 hrs by rotarod test; assay type: toxicity, organism-based; conditions: in vivo
Outline: (§4)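 Rotarod neurotoxicity in male albino CF-1 mice dosed ip with compound suspended in 0.5% methylcellulose. Animal placed on a 1 inch diameter knurled plastic rod rotating at 6 rpm. Neurotoxicity scored when the animal falls off three times within 1 min. Readout is number of animals toxic/number tested at the stated time after dosing. TD50 with 95% confidence interval from the quantitative study.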

[9] = test system: Mus musculus; experiment: Neurotoxicity in CF1 albino mouse at 3 mg/kg, ip after 0.5 hrs by rotarod test; assay type: toxicity, organism-based; conditions: in vivo; outline: as §4
[10] = test system: Mus musculus; experiment: Neurotoxicity in CF1 albino mouse assessed as unable to grasp rotarod, diarrhea and clonic seizure at 100 mg/kg, ip after 0.5 hrs by rotarod test; assay type: toxicity, organism-based; conditions: in vivo
Outline: (§5)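 Rotarod neurotoxicity in male CF-1 mice dosed ip as 0.5% methylcellulose suspension: mouse placed on 1 inch knurled rod rotating at 6 rpm; toxicity when the animal falls off three times within 1 min, with other signs noted. Scored as toxic/tested at 0.5 h and 4 h.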

[11] = test system: Mus musculus; experiment: Anticonvulsant activity in CF1 albino mouse assessed as protection against subcutaneous pentetrazole-induced seizure at 30 mg/kg, ip after 0.5 hrs; assay type: functional, organism-based; outline: as §3
[12] = test system: Mus musculus; experiment: Anticonvulsant activity in CF1 albino mouse assessed as protection against maximal electroshock-induced seizure at 100 mg/kg, ip after 0.5 hrs; assay type: functional, organism-based; outline: as §1
[13] = test system: Mus musculus; experiment: Neurotoxicity in CF1 albino mouse at 30 mg/kg, ip after 4 hrs by rotarod test; assay type: toxicity, organism-based; conditions: in vivo; outline: as §4
[14] = test system: Mus musculus; experiment: Neurotoxicity in CF1 albino mouse at 100 mg/kg, ip after 4 hrs by rotarod test; assay type: toxicity, organism-based; conditions: in vivo; outline: as §4
[15] = test system: Mus musculus; experiment: Anticonvulsant activity in CF1 albino mouse assessed as protection against subcutaneous pentetrazole-induced seizure at 100 mg/kg, ip after 0.5 hrs; assay type: functional, organism-based; outline: as §3
[16] = test system: Mus musculus; experiment: Anticonvulsant activity in CF1 albino mouse assessed as protection against subcutaneous pentetrazole-induced seizure at 30 mg/kg, ip after 4 hrs; assay type: functional, organism-based; outline: as §3
[17] = test system: Mus musculus; experiment: Neurotoxicity in CF1 albino mouse at 10 mg/kg, ip after 0.5 hrs by rotarod test; assay type: toxicity, organism-based; conditions: in vivo; outline: as §5
[18] = test system: Mus musculus; experiment: Anticonvulsant activity in CF1 albino mouse assessed as protection against maximal electroshock-induced seizure at 100 mg/kg, ip after 4 hrs; assay type: functional, organism-based; outline: as §1
[19] = test system: Mus musculus; experiment: Anticonvulsant activity in CF1 albino mouse assessed as protection against maximal electroshock-induced seizure at 30 mg/kg, ip after 0.5 hrs; assay type: functional, organism-based; outline: as §1
[20] = test system: Mus musculus; experiment: Anticonvulsant activity in CF1 albino mouse assessed as protection against maximal electroshock-induced seizure at 10 mg/kg, ip after 0.5 hrs; assay type: functional, organism-based; outline: as §1
[21] = test system: Mus musculus; experiment: Neurotoxicity in CF1 albino mouse at 300 mg/kg, ip after 4 hrs by rotarod test; assay type: toxicity, organism-based; conditions: in vivo; outline: as §4
[22] = test system: Mus musculus; experiment: Neurotoxicity in CF1 albino mouse assessed as unable to grasp rotarod, death and loss of righting reflux at 100 mg/kg, ip after 0.5 hrs by rotarod test; assay type: toxicity, organism-based; conditions: in vivo; outline: as §2
[23] = test system: Mus musculus; experiment: Anticonvulsant activity in CF1 albino mouse assessed as protection against 6 Hz-psychomotor-induced seizure at 50 mg/kg, ip after 0.25 hrs; assay type: functional, organism-based
Outline: (§6)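 Male CF-1 mice, ip suspension in 0.5% methylcellulose. Corneal stimulation 0.2 ms monopolar rectangular pulses at 6 Hz, 32 mA for 3 s via constant-current device; mice without minimal clonic phase seizure counted protected. Groups of four; read at 0.25, 0.5, 1, 2, 4 h; result as protected/tested.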

[24] = test system: Mus musculus; experiment: Neurotoxicity in CF1 albino mouse at 50 mg/kg, ip after 2 hrs by rotarod test; assay type: toxicity, organism-based; conditions: in vivo; outline: as §4
[25] = test system: Mus musculus; experiment: Anticonvulsant activity in CF1 albino mouse assessed as protection against 6 Hz-psychomotor-induced seizure at 50 mg/kg, ip after 4 hrs; assay type: functional, organism-based; outline: as §6
[26] = test system: Mus musculus; experiment: Neurotoxicity in CF1 albino mouse assessed as unable to grasp rotarod at 100 mg/kg, ip after 0.5 hrs by rotarod test; assay type: toxicity, organism-based; conditions: in vivo; outline: as §5
[27] = test system: Mus musculus; experiment: Neurotoxicity in CF1 albino mouse at 50 mg/kg, ip after 1 hr by rotarod test; assay type: toxicity, organism-based; conditions: in vivo; outline: as §4
[28] = test system: Mus musculus; experiment: Neurotoxicity in CF1 albino mouse at 50 mg/kg, ip after 4 hrs by rotarod test; assay type: toxicity, organism-based; conditions: in vivo; outline: as §4
[29] = test system: Mus musculus; experiment: Anticonvulsant activity in CF1 albino mouse assessed as protection against 6 Hz-psychomotor-induced seizure at 50 mg/kg, ip after 1 hr; assay type: functional, organism-based; outline: as §6
[30] = test system: Mus musculus; experiment: Neurotoxicity in CF1 albino mouse at 50 mg/kg, ip after 0.5 hrs by rotarod test; assay type: toxicity, organism-based; conditions: in vivo; outline: as §4
[31] = test system: Mus musculus; experiment: Anticonvulsant activity in CF1 albino mouse assessed as protection against 6 Hz-psychomotor-induced seizure at 50 mg/kg, ip after 0.5 hrs; assay type: functional, organism-based; outline: as §6
[32] = test system: Mus musculus; experiment: Anticonvulsant activity in CF1 albino mouse assessed as protection against maximal electroshock-induced seizure at 300 mg/kg, ip after 0.5 hrs; assay type: functional, organism-based; outline: as §1
[33] = test system: Mus musculus; experiment: Neurotoxicity in CF1 albino mouse assessed as unable to grasp rotarod and death at 100 mg/kg, ip after 0.5 hrs by rotarod test; assay type: toxicity, organism-based; conditions: in vivo; outline: as §2
[34] = test system: Mus musculus; experiment: Neurotoxicity in CF1 albino mouse assessed as unable to grasp rotarod, death and diarrhea at 300 mg/kg, ip after 0.5 hrs by rotarod test; assay type: toxicity, organism-based; conditions: in vivo; outline: as §2

Histamine H3 receptor, sequence (Q9Y5N1 whole entry): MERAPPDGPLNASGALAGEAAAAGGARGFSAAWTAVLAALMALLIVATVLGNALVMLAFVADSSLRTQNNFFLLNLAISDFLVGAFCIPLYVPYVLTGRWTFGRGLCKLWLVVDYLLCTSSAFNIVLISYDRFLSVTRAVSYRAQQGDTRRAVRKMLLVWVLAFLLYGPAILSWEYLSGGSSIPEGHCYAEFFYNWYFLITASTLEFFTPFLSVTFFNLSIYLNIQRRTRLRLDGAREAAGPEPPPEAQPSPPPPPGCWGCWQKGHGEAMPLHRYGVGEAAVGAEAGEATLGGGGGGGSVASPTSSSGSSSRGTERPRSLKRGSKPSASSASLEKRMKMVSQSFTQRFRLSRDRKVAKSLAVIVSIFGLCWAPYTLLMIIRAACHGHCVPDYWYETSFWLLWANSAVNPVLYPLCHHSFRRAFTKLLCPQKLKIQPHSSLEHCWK

CC1CCN(CCCCCCCOc2ccc(Cl)cc2)CC1.O=C(O)C(=O)O
active: Activity [12] | Activity [18] | Activity [19]
inactive: Activity [1] | Activity [3] | Activity [6] | Activity [7] | Activity [11] | Activity [15] | Activity [16] | Activity [20]
Toxic: Activity [5] | Activity [10]
Non-toxic: Activity [2] | Activity [8] | Activity [9] | Activity [13] | Activity [14] | Activity [17] | Activity [21]
467 nM: Ki [4]

Clc1ccc(OCCCCCN2CCCCCC2)cc1.O=C(O)C(=O)O
inactive: Activity [1] | Activity [3] | Activity [7] | Activity [11] | Activity [15] | Activity [16] | Activity [20]
Non-toxic: Activity [8] | Activity [9] | Activity [13] | Activity [14] | Activity [17] | Activity [21]
active: Activity [18] | Activity [19]
Toxic: Activity [5] | Activity [22]
371 nM: Ki [4]

CC1CCCN(CCCCCCOc2cccc(Cl)c2)C1.O=C(O)C(=O)O (stereo not drawn)
Non-toxic: Activity [24] | Activity [8] | Activity [9] | Activity [27] | Activity [28] | Activity [13] | Activity [14] | Activity [17] | Activity [30] | Activity [21]
Toxic: Activity [5] | Activity [26]
inactive: Activity [1] | Activity [3] | Activity [23] | Activity [6] | Activity [7] | Activity [25] | Activity [11] | Activity [29] | Activity [15] | Activity [16] | Activity [20] | Activity [31]
active: Activity [12] | Activity [18] | Activity [19]
174 nM: Ki [4]

CC1CCN(CCCCCCCOc2cccc(Cl)c2)CC1.O=C(O)C(=O)O
Toxic: Activity [33] | Activity [34]
active: Activity [32] | Activity [18]
805 nM: Ki [4]
Non-toxic: Activity [8] | Activity [13] | Activity [14] | Activity [21]
inactive: Activity [3] | Activity [7] | Activity [11] | Activity [12] | Activity [15] | Activity [16] | Activity [19]
